The source of these data is ChEMBL document CHEMBL1142963, “Novel sigma receptor ligands: synthesis and biological profile” (J Med Chem, 2007).

Assay [1] deals with 5-hydroxytryptamine receptor 4 (Cavia porcellus, UniProt O70528). The assay is described as follows: Displacement of [3H][…] from guinea pig cortex 5HT4 receptor. Summed up: (§1)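 Rat brain tissue by target: striatum for D1, D2 and DAT; olfactory tubercle for D3; cortex for muscarinic, 5-HT3, 5-HT2A, α1, α2, H1, NMDA and SERT; guinea pig cortex for 5-HT4. Inhibitors at seven to nine concentrations. After incubation, samples were filtered on glass fibre filters, washed three times with ice-cold buffer and counted by liquid scintillation. Ki values were derived by curve fitting.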
(Displacement assays read how much labelled ligand stays bound in the presence of the test substance.)

The next assay has as its target D(1A) dopamine receptor (Rattus norvegicus, UniProt P18901). The assay can be described thus: Displacement of [3H]SCH-23390 from rat striatum dopamine D1 receptor. The method in brief:
as §1

The species named for assay [2] is Rattus norvegicus. The assay can be described thus: Increase in TG-2 expression in albino Wistar rat primary astroglial cells at 25 uM after 24 hrs. Type of assay: functional. Summed up:
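Primary Wistar rat astrocytes at 14 DIV were exposed to ligand 25 µM for 24 h. Densitometric percentage of TG-2 versus untreated control; HUVEC extract as positive control. Mean ± SD of four experiments.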

The target in assay [3] is Sodium-dependent serotonin transporter (Rattus norvegicus, UniProt P31652). The assay is described as follows: Displacement of [3H]citalopram from rat cortex SERT. Summed up: as §1
The species named for assay [4] is Rattus norvegicus. The assay can be described thus: Increase in TG-2 expression in albino Wistar rat primary 14 DIV astroglial cell at 25 uM after 24 hrs by CLSM analysis. Format: functional. The method in brief:
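Astrocytes at 14 DIV were treated with 25 µM for 24 h and fixed in 4% paraformaldehyde for 20 min. They were blocked with 1% normal serum for 1 h, then incubated overnight with anti-TG-2 monoclonal (1:500), followed by FITC and TRITC anti-IgG (1:64, 2 h each). Confocal imaging at fixed settings measured cytosolic and nuclear fluorescence intensity versus control after nonspecific subtraction.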

Another assay deals with Glutamate NMDA receptor. The assay is described as follows: Displacement of [3H]CGP-39653 from rat cortex NMDA receptor. The method in brief:
as §1

The next assay has as its target Histamine H1 receptor (Rattus norvegicus, UniProt P31390). The assay is described as follows: Displacement of [3H]pyrilamine from rat cortex histamine H1 receptor. The method in brief: as §1
Assay [5] deals with 5-hydroxytryptamine receptor 2A (Rattus norvegicus, UniProt P14842). The assay is described as follows: Displacement of [3H]ketanserin from rat cortex 5HT2A receptor. The method in brief:
as §1

Assay [6] concerns the target Sodium-dependent dopamine transporter (Rattus norvegicus, UniProt P23977). The assay can be described thus: Displacement of [3H]WIN-35428 from rat striatum DAT. Summed up: as §1
The target of a further assay is D(2) dopamine receptor (Rattus norvegicus, UniProt P61169). The assay is described as follows: Displacement of [3H]spiperone from rat striatum dopamine D2 receptor. The method in brief: as §1
A short description of assay [7]: Displacement of [3H]DTG rom guinea pig brain sigma 2 receptor. Set-up: species or system Cavia porcellus.
For assay [8], the target named is T1, Adrenergic receptor alpha-1 (Rattus norvegicus, UniProt P15823+P23944+P43140).
T1 sequence (P15823 whole entry): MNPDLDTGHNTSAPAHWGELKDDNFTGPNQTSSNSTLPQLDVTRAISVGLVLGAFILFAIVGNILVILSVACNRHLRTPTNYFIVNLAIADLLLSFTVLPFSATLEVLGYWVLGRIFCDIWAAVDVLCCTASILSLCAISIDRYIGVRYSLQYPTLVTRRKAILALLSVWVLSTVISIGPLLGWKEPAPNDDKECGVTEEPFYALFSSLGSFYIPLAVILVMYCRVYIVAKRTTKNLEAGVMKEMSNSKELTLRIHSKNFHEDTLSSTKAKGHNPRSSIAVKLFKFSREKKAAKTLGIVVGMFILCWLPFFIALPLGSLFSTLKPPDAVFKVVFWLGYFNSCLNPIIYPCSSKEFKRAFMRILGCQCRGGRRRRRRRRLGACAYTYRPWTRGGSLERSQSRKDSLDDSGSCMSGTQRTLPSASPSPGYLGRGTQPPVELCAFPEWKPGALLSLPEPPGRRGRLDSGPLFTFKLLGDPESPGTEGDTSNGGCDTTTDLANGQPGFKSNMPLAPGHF
T1 sequence (P23944 whole entry): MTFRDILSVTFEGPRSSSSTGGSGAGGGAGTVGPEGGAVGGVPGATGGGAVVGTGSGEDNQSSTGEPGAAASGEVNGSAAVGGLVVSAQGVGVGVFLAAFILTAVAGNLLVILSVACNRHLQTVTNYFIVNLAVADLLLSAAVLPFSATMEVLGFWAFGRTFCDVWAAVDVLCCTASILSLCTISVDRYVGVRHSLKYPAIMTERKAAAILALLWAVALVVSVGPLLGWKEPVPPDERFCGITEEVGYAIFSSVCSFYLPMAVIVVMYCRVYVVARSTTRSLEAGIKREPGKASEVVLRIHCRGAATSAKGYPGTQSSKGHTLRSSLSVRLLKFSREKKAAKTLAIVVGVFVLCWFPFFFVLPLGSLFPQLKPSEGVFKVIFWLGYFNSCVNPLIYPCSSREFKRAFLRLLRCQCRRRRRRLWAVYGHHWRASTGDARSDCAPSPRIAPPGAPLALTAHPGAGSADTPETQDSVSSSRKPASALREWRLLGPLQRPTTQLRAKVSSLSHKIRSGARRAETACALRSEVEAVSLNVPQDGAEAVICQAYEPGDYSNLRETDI
T1 sequence (P43140 whole entry): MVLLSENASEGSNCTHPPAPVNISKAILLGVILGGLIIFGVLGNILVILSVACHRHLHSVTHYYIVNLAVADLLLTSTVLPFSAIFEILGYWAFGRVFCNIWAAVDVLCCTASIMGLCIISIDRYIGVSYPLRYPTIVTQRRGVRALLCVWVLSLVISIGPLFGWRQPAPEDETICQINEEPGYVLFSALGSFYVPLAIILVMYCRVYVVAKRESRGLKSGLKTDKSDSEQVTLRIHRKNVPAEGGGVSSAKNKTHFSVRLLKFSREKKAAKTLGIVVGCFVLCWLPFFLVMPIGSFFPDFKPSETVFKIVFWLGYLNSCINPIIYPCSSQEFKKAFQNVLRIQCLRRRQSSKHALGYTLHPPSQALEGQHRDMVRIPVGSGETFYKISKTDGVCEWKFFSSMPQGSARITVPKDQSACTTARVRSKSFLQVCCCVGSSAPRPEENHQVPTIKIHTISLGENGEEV
The assay is described as follows: Displacement of [3H]prazosin from rat cortex adrenergic alpha-1 receptor. The method in brief: as §1

In assay [9] the target is Muscarinic acetylcholine receptor. The assay can be described thus: Displacement of [3H]QNB from rat cortex muscarinic receptor. The method in brief:
as §1

In assay [10] the target is 5-hydroxytryptamine receptor 6 (Rattus norvegicus, UniProt P31388). The assay is described as follows: Displacement of [3H]5HT from rat cloned 5HT6 receptor expressed in HEK293 cells. Type of assay: cell-based. The method in brief: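 Membranes from HEK-293 cells expressing cloned rat 5-HT6 receptor. Inhibitors at seven to nine concentrations. After incubation, samples were filtered on glass fibre filters, washed three times with ice-cold buffer and counted by liquid scintillation. Ki values were derived by curve fitting.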

In assay [11] the target is Sigma non-opioid intracellular receptor 1 (Cavia porcellus, UniProt Q60492). The assay can be described thus: Displacement of [3H](+)-pentazocine from guinea pig brain sigma 1 receptor.

pKi: −log10 of the molar value. Activity calls are given as the source filed them. The rule behind the calls is not given here. Where only a bound is given, the exact number is not on record here.

Chain of 5-hydroxytryptamine receptor 2A (P14842 whole entry): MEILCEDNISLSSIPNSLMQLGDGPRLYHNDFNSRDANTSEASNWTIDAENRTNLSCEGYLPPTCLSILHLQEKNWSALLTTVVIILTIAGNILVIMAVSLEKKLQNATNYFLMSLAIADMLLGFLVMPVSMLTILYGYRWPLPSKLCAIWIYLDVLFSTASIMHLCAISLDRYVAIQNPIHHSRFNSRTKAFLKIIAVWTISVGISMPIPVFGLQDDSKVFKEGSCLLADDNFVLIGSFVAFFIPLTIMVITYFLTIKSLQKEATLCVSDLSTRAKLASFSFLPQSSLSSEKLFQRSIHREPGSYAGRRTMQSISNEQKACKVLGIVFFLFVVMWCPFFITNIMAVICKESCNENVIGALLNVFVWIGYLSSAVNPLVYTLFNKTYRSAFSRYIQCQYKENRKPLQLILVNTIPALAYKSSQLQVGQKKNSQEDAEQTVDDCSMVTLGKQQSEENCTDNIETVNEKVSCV
Chain of 5-hydroxytryptamine receptor 4 (O70528 whole entry): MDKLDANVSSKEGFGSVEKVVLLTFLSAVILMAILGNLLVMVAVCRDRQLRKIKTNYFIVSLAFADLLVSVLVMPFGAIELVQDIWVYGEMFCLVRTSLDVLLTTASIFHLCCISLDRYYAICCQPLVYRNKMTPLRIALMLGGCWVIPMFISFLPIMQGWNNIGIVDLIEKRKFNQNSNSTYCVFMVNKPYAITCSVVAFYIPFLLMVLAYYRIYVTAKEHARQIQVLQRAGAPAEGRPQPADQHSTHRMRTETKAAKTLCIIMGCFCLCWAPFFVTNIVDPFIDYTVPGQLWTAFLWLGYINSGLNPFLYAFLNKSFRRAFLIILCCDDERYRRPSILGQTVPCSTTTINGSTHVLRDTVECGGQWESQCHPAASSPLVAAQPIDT
Chain of Sodium-dependent serotonin transporter (P31652 whole entry): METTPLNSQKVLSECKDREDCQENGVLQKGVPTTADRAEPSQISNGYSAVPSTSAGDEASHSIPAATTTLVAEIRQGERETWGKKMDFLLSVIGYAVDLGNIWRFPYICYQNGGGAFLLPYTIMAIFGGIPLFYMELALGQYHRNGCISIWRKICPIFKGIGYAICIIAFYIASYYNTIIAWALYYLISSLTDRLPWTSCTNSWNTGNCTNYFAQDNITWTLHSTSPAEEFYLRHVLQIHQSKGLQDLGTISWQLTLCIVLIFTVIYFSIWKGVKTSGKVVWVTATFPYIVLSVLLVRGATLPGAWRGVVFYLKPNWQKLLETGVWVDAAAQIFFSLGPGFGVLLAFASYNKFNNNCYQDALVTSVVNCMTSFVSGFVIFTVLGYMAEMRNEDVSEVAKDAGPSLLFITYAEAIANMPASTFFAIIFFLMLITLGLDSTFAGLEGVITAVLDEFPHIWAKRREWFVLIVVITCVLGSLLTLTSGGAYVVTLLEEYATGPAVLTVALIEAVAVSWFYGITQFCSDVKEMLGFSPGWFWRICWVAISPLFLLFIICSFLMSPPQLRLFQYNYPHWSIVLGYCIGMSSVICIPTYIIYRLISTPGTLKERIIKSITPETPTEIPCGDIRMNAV
Chain of D(1A) dopamine receptor (P18901 whole entry): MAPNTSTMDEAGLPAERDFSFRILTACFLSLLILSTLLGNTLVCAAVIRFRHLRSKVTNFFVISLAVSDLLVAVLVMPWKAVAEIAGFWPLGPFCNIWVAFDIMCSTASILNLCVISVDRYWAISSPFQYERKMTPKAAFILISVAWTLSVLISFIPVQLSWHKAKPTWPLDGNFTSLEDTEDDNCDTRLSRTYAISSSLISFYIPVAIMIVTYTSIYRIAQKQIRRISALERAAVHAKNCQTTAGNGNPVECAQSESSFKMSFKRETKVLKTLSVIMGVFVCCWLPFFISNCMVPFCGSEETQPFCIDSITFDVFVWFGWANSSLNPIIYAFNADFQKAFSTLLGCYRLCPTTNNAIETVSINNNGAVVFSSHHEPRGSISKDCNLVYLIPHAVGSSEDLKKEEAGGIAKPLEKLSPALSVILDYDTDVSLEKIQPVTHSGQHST
Chain of Histamine H1 receptor (P31390 whole entry): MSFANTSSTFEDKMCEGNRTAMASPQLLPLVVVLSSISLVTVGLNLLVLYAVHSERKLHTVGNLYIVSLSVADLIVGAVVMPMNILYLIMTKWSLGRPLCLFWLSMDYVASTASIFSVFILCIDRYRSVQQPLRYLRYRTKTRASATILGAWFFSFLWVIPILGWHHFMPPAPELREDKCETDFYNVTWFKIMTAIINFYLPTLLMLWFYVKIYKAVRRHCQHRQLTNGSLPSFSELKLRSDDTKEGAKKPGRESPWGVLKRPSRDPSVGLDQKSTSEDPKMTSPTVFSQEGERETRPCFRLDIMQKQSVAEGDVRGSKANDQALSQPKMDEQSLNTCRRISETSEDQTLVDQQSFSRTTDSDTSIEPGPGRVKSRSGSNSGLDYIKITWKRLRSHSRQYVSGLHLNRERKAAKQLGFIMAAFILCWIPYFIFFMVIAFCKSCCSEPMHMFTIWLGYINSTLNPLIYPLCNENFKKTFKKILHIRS
Chain of Sigma non-opioid intracellular receptor 1 (Q60492 whole entry): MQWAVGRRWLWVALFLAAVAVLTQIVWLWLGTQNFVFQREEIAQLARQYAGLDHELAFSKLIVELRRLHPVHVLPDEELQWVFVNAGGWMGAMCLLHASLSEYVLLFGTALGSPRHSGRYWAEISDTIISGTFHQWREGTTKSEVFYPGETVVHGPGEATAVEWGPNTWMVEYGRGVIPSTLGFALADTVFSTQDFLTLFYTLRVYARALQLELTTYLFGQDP
Chain of D(2) dopamine receptor (P61169 whole entry): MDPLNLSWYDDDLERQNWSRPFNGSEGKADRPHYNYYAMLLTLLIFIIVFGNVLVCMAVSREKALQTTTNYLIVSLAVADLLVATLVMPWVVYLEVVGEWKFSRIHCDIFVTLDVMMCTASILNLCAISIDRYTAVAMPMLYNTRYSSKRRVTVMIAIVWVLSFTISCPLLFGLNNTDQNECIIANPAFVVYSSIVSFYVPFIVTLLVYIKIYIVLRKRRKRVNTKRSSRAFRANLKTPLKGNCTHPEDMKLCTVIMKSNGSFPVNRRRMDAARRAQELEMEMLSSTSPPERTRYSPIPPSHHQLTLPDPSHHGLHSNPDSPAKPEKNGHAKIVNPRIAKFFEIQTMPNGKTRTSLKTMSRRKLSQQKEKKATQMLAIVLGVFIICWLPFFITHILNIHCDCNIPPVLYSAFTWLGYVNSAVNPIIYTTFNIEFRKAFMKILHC
Chain of Sodium-dependent dopamine transporter (P23977 whole entry): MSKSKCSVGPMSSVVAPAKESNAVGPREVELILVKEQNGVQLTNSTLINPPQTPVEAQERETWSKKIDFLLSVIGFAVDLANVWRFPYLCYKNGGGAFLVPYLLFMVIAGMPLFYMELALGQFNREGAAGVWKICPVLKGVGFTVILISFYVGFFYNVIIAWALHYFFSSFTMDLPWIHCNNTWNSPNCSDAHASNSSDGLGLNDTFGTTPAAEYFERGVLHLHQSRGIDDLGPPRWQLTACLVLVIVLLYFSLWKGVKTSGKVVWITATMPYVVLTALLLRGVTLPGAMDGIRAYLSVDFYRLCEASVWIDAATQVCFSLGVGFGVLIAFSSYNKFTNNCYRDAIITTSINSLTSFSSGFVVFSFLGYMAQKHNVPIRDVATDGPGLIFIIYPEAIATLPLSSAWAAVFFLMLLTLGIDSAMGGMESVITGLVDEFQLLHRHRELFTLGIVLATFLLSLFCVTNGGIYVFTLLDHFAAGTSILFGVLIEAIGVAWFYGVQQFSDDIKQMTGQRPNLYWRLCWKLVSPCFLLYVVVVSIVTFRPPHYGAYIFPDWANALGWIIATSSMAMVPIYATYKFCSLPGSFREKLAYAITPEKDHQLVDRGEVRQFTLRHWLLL
Chain of 5-hydroxytryptamine receptor 6 (P31388 whole entry): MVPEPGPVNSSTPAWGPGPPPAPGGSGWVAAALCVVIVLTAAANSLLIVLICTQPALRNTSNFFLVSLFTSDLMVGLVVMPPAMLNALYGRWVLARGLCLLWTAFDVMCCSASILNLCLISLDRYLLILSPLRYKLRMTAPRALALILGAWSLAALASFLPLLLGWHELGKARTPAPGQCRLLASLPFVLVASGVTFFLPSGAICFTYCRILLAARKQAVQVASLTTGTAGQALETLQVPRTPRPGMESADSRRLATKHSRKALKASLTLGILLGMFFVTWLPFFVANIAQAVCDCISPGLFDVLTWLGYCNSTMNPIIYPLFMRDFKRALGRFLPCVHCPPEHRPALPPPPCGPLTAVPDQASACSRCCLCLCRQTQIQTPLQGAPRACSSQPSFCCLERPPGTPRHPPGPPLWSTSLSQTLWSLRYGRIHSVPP

Usually pKi stands for the negative decadic logarithm of the Ki, by convention in mol/L. Low values mean a large Ki, high ones a small Ki. What is called Ki is a measure of affinity in units of concentration, obtained from inhibition or displacement. Higher therefore signals a looser hold on the target. For the compound `COC(=O)C1(c2ccc(C)cc2)CC1CN1CCC(O)(c2ccccc2)CC1` (stereo not given), the pKi in [1] is below 5.00; on D(1A) dopamine receptor, below 5.00; in [3], below 5.00; on Glutamate NMDA receptor, below 5.00; on Histamine H1 receptor it was 5.85; in assay [5], 5.50. Besides, the pKi in [6] was below 5.00; on D(2) dopamine receptor, 5.89; in assay [7] it was 7.29; in assay [10], below 5.00; in assay [11], 8.82. Moreover, the outcome in the assay listed under Rattus norvegicus [2] and in the assay filed under Rattus norvegicus [4] was Active. The inhibitory constant (Ki) in assay [8] is reported as 605 nM; in [9] it was above 10000 nM.
